{
  "source": "ChEMBL document CHEMBL5036324",
  "about": "(J Med Chem, 2021)",
  "target": "TLR7 and TLR8 (Homo sapiens) (UniProt Q9NYK1+Q9NR97)",
  "test": "Agonist activity at human TLR7/8 expressed in human PBMC cells assessed as induction of G-CSF production by measuring concentration required to induce maximal response incubated for 12 hrs by multiplexed immunoassay",
  "format": "cell-based",
  "conditions": "filed as agonist",
  "in_short": "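Healthy-volunteer PBMCs from a single donor were isolated by Ficoll−Hypaque gradient and plated at 2.0 × 10⁶ cells/mL. They were stimulated for 12 h with escalating compound concentrations. Supernatants were assayed in duplicate on a 41-analyte magnetic bead cytokine/chemokine panel read by Luminex. EC_max is the concentration giving maximal cytokine induction.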",
  "data": [
    {"compound": "CCCCNc1nc(N)nc2ccc(Cc3ccc(CN(C)C)cc3)nc12", "values": [
      {"measurement": "ECmax", "value": 0.1, "unit": "µg/mL"}
    ]}
  ]
}
